Measurements taken from ChEMBL document CHEMBL1134325, “Diaminoindanes as microsomal triglyceride transfer protein inhibitors” (J Med Chem, 2001).
Where “and” joins values, the source holds several entries; their conditions need not be identical. Identical values can stand only once.

Key:
[1] = biological target: T1, Microsomal triglyceride transfer protein large subunit (Homo sapiens, UniProt P55157); experiment: In vitro inhibitory activity against MTP using MTP transfer assay
T1 sequence (P55157 whole entry): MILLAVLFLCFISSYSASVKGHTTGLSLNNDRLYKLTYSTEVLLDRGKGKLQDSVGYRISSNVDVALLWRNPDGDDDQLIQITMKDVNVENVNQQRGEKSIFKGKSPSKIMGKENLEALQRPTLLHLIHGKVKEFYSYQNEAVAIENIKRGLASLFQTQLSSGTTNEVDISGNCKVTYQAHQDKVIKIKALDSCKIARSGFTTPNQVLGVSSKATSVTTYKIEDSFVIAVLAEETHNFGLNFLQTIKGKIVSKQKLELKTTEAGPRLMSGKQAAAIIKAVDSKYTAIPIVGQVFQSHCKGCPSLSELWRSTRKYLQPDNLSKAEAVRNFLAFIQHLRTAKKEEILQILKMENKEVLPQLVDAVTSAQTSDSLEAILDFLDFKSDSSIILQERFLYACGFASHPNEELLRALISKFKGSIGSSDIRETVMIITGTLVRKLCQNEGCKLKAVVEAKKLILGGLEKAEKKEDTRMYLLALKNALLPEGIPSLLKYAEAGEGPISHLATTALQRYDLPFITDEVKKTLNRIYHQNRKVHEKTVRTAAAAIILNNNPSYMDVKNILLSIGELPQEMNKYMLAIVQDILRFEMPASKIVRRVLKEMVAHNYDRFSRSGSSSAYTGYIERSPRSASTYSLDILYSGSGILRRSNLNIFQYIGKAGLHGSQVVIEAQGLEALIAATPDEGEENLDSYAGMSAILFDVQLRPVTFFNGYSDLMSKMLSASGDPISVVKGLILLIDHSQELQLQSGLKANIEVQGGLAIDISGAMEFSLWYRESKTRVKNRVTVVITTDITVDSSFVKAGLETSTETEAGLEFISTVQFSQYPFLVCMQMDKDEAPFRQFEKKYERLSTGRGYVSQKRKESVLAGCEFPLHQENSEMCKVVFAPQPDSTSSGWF

Canis familiaris [2] = experiment: Inhibition of plasma total cholesterol in the normolipidemic dogs after day 0 of oral administration of 1 mg/kg/day.; format: functional, Canis lupus familiaris
How it was run: (§1)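 Normolipidemic dogs dosed once daily for 4 days by oral gavage, compound suspended in cornstarch vehicle. Plasma sampled 24 h after dosing on days 0, 2, 3 and 4, assayed for triglycerides and total cholesterol (mg/dL). Mean percent inhibition versus day-0 level is given for treated dogs; n = 6 per group; significance by one-way ANOVA, p < 0.05.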

Canis familiaris [3] = experiment: Inhibition of plasma total triglycerides in the normolipidemic dogs after day 3 of oral administration of 5 mg/kg/day.; format: functional, Canis lupus familiaris
Canis familiaris [4] = experiment: Inhibition of plasma total triglycerides in the normolipidemic dogs after day 4 of oral administration of 1 mg/kg/day.; format: functional, Canis lupus familiaris
Canis familiaris [5] = experiment: Inhibition of plasma total triglycerides in the normolipidemic dogs after day 4 of oral administration of 2.5 mg/kg/day; format: functional, Canis lupus familiaris
Canis familiaris [6] = experiment: Inhibition of plasma total triglycerides in the normolipidemic dogs after day 4 of oral administration of 5 mg/kg/day; format: functional, Canis lupus familiaris
Canis familiaris [7] = experiment: Inhibition of plasma total cholesterol in the normolipidemic dogs after day 0 of oral administration of 2.5 mg/kg/day.; format: functional, Canis lupus familiaris; how it was run: as §1
Canis familiaris [8] = experiment: Inhibition of plasma total cholesterol in the normolipidemic dogs after day 0 of oral administration of 5 mg/kg/day.; format: functional, Canis lupus familiaris; how it was run: as §1
Canis familiaris [9] = experiment: Inhibition of plasma total cholesterol in the normolipidemic dogs after day 2 of oral administration of 1 mg/kg/day.; format: functional, Canis lupus familiaris; how it was run: as §1
Canis familiaris [10] = experiment: Inhibition of plasma total cholesterol in the normolipidemic dogs after day 2 of oral administration of 2.5 mg/kg/day.; format: functional, Canis lupus familiaris; how it was run: as §1
Canis familiaris [11] = experiment: Inhibition of plasma total triglycerides in the normolipidemic dogs after day 3 of oral administration of 1 mg/kg/day.; format: functional, Canis lupus familiaris
Canis familiaris [12] = experiment: Inhibition of plasma total cholesterol in the normolipidemic dogs after day 2 of oral administration of 5 mg/kg/day.; format: functional, Canis lupus familiaris; how it was run: as §1
Canis familiaris [13] = experiment: Inhibition of plasma total cholesterol in the normolipidemic dogs after day 3 of oral administration of 1 mg/kg/day.; format: functional, Canis lupus familiaris; how it was run: as §1
Canis familiaris [14] = experiment: Inhibition of plasma total cholesterol in the normolipidemic dogs after day 3 of oral administration of 2.5 mg/kg/day.; format: functional, Canis lupus familiaris; how it was run: as §1
Canis familiaris [15] = experiment: Inhibition of plasma total cholesterol in the normolipidemic dogs after day 3 of oral administration of 5 mg/kg/day.; format: functional, Canis lupus familiaris; how it was run: as §1
Canis familiaris [16] = experiment: Inhibition of plasma total cholesterol in the normolipidemic dogs after day 4 of oral administration of 1 mg/kg/day; format: functional, Canis lupus familiaris; how it was run: as §1
Canis familiaris [17] = experiment: Inhibition of plasma total cholesterol in the normolipidemic dogs after day 4 of oral administration of 2.5 mg/kg/day; format: functional, Canis lupus familiaris; how it was run: as §1
Canis familiaris [18] = experiment: Inhibition of plasma total cholesterol in the normolipidemic dogs after day 4 of oral administration of 5 mg/kg/day; format: functional, Canis lupus familiaris; how it was run: as §1
Canis familiaris [19] = experiment: Inhibition of plasma total triglycerides in the normolipidemic dogs after day 0 of oral administration of 1 mg/kg/day.; format: functional, Canis lupus familiaris; how it was run: as §1
Canis familiaris [20] = experiment: Inhibition of plasma total triglycerides in the normolipidemic dogs after day 0 of oral administration of 2.5 mg/kg/day.; format: functional, Canis lupus familiaris; how it was run: as §1
Canis familiaris [21] = experiment: Inhibition of plasma total triglycerides in the normolipidemic dogs after day 0 of oral administration of 5 mg/kg/day.; format: functional, Canis lupus familiaris; how it was run: as §1
Canis familiaris [22] = experiment: Inhibition of plasma total triglycerides in the normolipidemic dogs after day 2 of oral administration of 1 mg/kg/day.; format: functional, Canis lupus familiaris; how it was run: as §1
Canis familiaris [23] = experiment: Inhibition of plasma total triglycerides in the normolipidemic dogs after day 2 of oral administration of 2.5 mg/kg/day.; format: functional, Canis lupus familiaris; how it was run: as §1
Rattus norvegicus [24] = experiment: Inhibition of plasma triglycerides in normolipidemic rats after 2 hr of 10 mg/kg oral dosing; format: functional
How it was run: (§2)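 Overnight-fasted normolipidemic rats received a single oral dose in cornstarch vehicle. Blood was drawn at 2, 6 and 24 h post-dose and assayed for triglycerides and total cholesterol, with free access to food after the 6 h sample. Value is mean percent inhibition versus a separate vehicle-treated group, unpaired t test p < 0.05, NS = no significant change, N = 6.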

Rattus norvegicus [25] = experiment: Inhibition of plasma triglycerides in normolipidemic rats after 2 hr of 5 mg/kg oral dosing; format: functional; how it was run: as §2
Rattus norvegicus [26] = experiment: Inhibition of plasma triglycerides in normolipidemic rats after 2 hr of 50 mg/kg oral dosing; format: functional; how it was run: as §2
Rattus norvegicus [27] = experiment: Inhibition of plasma triglycerides in normolipidemic rats after 24 hr of 50 mg/kg oral dosing; format: functional; how it was run: as §2
Rattus norvegicus [28] = experiment: Inhibition of plasma triglycerides in normolipidemic rats after 6 hr of 10 mg/kg oral dosing; format: functional; how it was run: as §2
Rattus norvegicus [29] = experiment: Inhibition of plasma triglycerides in normolipidemic rats after 6 h of 5 mg/kg oral dosing; format: functional; how it was run: as §2
Rattus norvegicus [30] = experiment: Inhibition of plasma triglycerides in normolipidemic rats after 6 hr of 50 mg/kg oral dosing; format: functional; how it was run: as §2
Rattus norvegicus [31] = experiment: Inhibition of total cholesterol in normolipidemic rats after 2 hr of 50 mg/kg oral dosing; format: functional; conditions: 50 mg/kg; how it was run: as §2
Rattus norvegicus [32] = experiment: Inhibition of total cholesterol in normolipidemic rats after 6 hr of 50 mg/kg oral dosing; format: functional; conditions: 50 mg/kg; how it was run: as §2
Rattus norvegicus [33] = species: Rattus norvegicus; experiment: Hepatic cholesterol content in Normolipidemic rat liver after treatment.; format: functional
How it was run: (§3)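 Normolipidemic rats dosed orally, with vehicle controls. Liver cholesterol and triglyceride are reported as mg/g of liver, and liver weight in g. For the reversibility set, dosing was 5 mg/kg for 5 days, with livers analysed after treatment and again 6 days after treatment withdrawal.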

Rattus norvegicus [34] = species: Rattus norvegicus; experiment: Hepatic cholesterol content in Normolipidemic rat liver after washout.; format: functional; how it was run: as §3
Rattus norvegicus [35] = experiment: Hepatic cholesterol content in Normolipidemic rat liver for 1 mg/kg of dose of the compound; format: functional; how it was run: as §3
Rattus norvegicus [36] = experiment: Hepatic cholesterol content in Normolipidemic rat liver for 5 mg/kg of dose of the compound; format: functional; how it was run: as §3
Rattus norvegicus [37] = species: Rattus norvegicus; experiment: Hepatic triglyceride content in Normolipidemic rat liver after treatment.; format: functional; how it was run: as §3
Rattus norvegicus [38] = species: Rattus norvegicus; experiment: Hepatic triglyceride content in Normolipidemic rat liver after washout.; format: functional; how it was run: as §3
Rattus norvegicus [39] = experiment: Hepatic triglyceride content in Normolipidemic rat liver for 0.5 mg/kg of dose of the compound; format: functional; how it was run: as §3
Rattus norvegicus [40] = experiment: Hepatic triglyceride content in Normolipidemic rat liver for 1 mg/kg of dose of the compound; format: functional; how it was run: as §3
Rattus norvegicus [41] = experiment: Hepatic triglyceride content in Normolipidemic rat liver for 5 mg/kg of dose of the compound; format: functional; how it was run: as §3
Rattus norvegicus [42] = experiment: Total liver weight in Normolipidemic rat liver for 0.5 mg/kg of dose of the compound; format: functional; how it was run: as §3
Rattus norvegicus [43] = experiment: Total liver weight in Normolipidemic rat liver for 1 mg/kg of dose of the compound; format: functional; how it was run: as §3
Rattus norvegicus [44] = experiment: Total liver weight in Normolipidemic rat liver for 5 mg/kg of dose of the compound; format: functional; how it was run: as §3
Rattus norvegicus [45] = experiment: Inhibition of plasma triglycerides in normolipidemic rats after 24 hr of 10 mg/kg oral dosing; no significant change; format: functional, organism-based; set-up: dose 10 mg/kg; how it was run: as §2
Canis familiaris [46] = experiment: Inhibition of plasma total triglycerides in the normolipidemic dogs after day 2 of oral administration of 5 mg/kg/day.; format: functional, Canis lupus familiaris; how it was run: as §1
Canis familiaris [47] = experiment: Inhibition of plasma total triglycerides in the normolipidemic dogs after day 3 of oral administration of 2.5 mg/kg/day.; format: functional, Canis lupus familiaris
Rattus norvegicus [48] = experiment: Hepatic cholesterol content in Normolipidemic rat liver for 0.5 mg/kg of dose of the compound; format: functional; how it was run: as §3

COC(=O)N[C@H]1Cc2ccc(NC(=O)c3cccc(C)c3-c3ccc(C(F)(F)F)cc3)cc2C1
IC50 [1]: 70 nM | Lipid level (Canis familiaris [2]): 110 mg/dL | Lipid level (Canis familiaris [3]): <16 mg/dL | Lipid level (Canis familiaris [4]): 45 mg/dL | Lipid level (Canis familiaris [5]): <23 mg/dL | Lipid level (Canis familiaris [6]): <12 mg/dL | Lipid level (Canis familiaris [7]): 113 mg/dL | Lipid level (Canis familiaris [8]): 124 mg/dL | Lipid level (Canis familiaris [9]): 103 mg/dL | Lipid level (Canis familiaris [10]): <90 mg/dL | Lipid level (Canis familiaris [11]): 48 mg/dL | Lipid level (Canis familiaris [12]): <87 mg/dL | Lipid level (Canis familiaris [13]): 101 mg/dL | Lipid level (Canis familiaris [14]): <76 mg/dL | Lipid level (Canis familiaris [15]): <68 mg/dL | Lipid level (Canis familiaris [16]): <89 mg/dL | Lipid level (Canis familiaris [17]): <57 mg/dL | Lipid level (Canis familiaris [18]): <54 mg/dL | Lipid level (Canis familiaris [19]): 46 mg/dL | Lipid level (Canis familiaris [20]): 59 mg/dL | Lipid level (Canis familiaris [21]): 48 mg/dL | Lipid level (Canis familiaris [22]): 42 mg/dL | Lipid level (Canis familiaris [23]): <32 mg/dL | Reduction (Rattus norvegicus [24]): 84% | Reduction (Rattus norvegicus [25]): 78% | Reduction (Rattus norvegicus [26]): 81% | Reduction (Rattus norvegicus [27]): 63% | Reduction (Rattus norvegicus [28]): 68% | Reduction (Rattus norvegicus [29]): 59% | Reduction (Rattus norvegicus [30]): 71% | Reduction (Rattus norvegicus [31]): 33% and 41% and 30% | Reduction (Rattus norvegicus [32]): 52% and 58% and 47% | Hepatic cholesterol (Rattus norvegicus [33]): <2.76 mg/g | Hepatic cholesterol (Rattus norvegicus [34]): 1.12 mg/g | Hepatic cholesterol (Rattus norvegicus [35]): 2.01 mg/g | Hepatic cholesterol (Rattus norvegicus [36]): 3.09 mg/g | Hepatic triglyceride (Rattus norvegicus [37]): <13.6 mg/g | Hepatic triglyceride (Rattus norvegicus [38]): 2.38 mg/g | Hepatic triglyceride (Rattus norvegicus [39]): 4.61 mg/g | Hepatic triglyceride (Rattus norvegicus [40]): 8.16 mg/g | Hepatic triglyceride (Rattus norvegicus [41]): 17.7 mg/g | Total liver weight (Rattus norvegicus [42]): 9.13 g | Total liver weight (Rattus norvegicus [43]): 9.6 g | Total liver weight (Rattus norvegicus [44]): 9.79 g | NS (Rattus norvegicus [45]): no significant change | Lipid level (Canis familiaris [46]): <22 mg/dL | Lipid level (Canis familiaris [47]): <25 mg/dL | Hepatic cholesterol (Rattus norvegicus [48]): 1.4 mg/g
